Test results as given in ChEMBL document CHEMBL2040797, “Synthesis of benzimidazoles bearing oxadiazole nucleus as anticancer agents” (2012).

How the values were obtained:
Format in all cases: functional
LOX IMVI = test: Cytotoxicity against human LOXIMVI cells after 48 hrs by sulforhodamine B assay
Outline: (§1)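 NCI 60-panel screen. Cells were grown in RPMI 1640 with 5% FBS and L-glutamine and plated at 5000–40,000 cells/well according to doubling time. They were preincubated 24 h at 37 °C, 5% CO2, then exposed 48 h to five 10-fold dilutions. Adherent cells were fixed with cold TCA, final 10%; suspension cells were fixed after settling. Cells were stained with 0.4% SRB and read at 515 nm. Tz/C/Ti growth curves gave GI50, TGI and LC50.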

SF-268 [1] = test: Cytotoxicity against human SF268 cells after 48 hrs by sulforhodamine B assay; conditions: SF-268, 48 h; outline: as §1
TK-10 [2] = test: Cytotoxicity against human TK10 cells after 48 hrs by sulforhodamine B assay; conditions: TK-10, 48 h
Outline: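 NCI 60 panel five-dose screen. Cells in RPMI 1640 with 5% FBS and 2 mM L-glutamine, plated at 5000–40,000 cells/well and preincubated 24 h. Compounds were tested at five 10-fold concentrations (0.01–100) for 48 h at 37 °C, 5% CO2. Cells were fixed with TCA and stained with SRB, absorbance 515 nm. GI50, TGI and LC50 were taken from % growth curves against time-zero and control.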

OVCAR-4 = test: Growth inhibition of human OVCAR4 cells at 10 uM after 48 hrs by sulforhodamine B assay; conditions: OVCAR-4, 48 h, read-out: GI
Outline: (§2)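 NCI one-dose primary screen at 10 (printed mM) across the 60-line panel. Cells in RPMI 1640 with 5% FBS and 2 mM L-glutamine, plated at 5000–40,000 cells/well and incubated 24 h before dosing. Exposure 48 h at 37 °C, 5% CO2. Adherent cells were fixed with cold TCA, suspension cells fixed after settling. SRB stain, absorbance 515 nm. Reported as percent growth of treated cells relative to control.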

SNB-19 = test: Growth inhibition of human SNB19 cells at 10 uM after 48 hrs by sulforhodamine B assay; conditions: SNB-19, 48 h, read-out: GI
Outline: (§3)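 NCI-60 single-dose screen. Cells grown in RPMI 1640 with 5% FBS and L-glutamine, plated at 5000–40,000 cells/well by doubling time, and preincubated 24 h at 37 °C, 5% CO2. Compound stocks in DMSO, added at one concentration, then incubated 48 h. Adherent cells fixed with cold TCA (10% final), stained with 0.4% SRB, dye solubilized in 10 mM Tris base, A515 read. Reported as percent growth relative to untreated control.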

786-0 = test: Cytotoxicity against human 786-0 cells after 48 hrs by sulforhodamine B assay; conditions: 786-0, 48 h; outline: as §1
NCI-H23 = test: Cytotoxicity against human NCI-H23 cells after 48 hrs by sulforhodamine B assay; conditions: NCI-H23, 48 h; outline: as §1
SR = test: Cytotoxicity against human SR cells after 48 hrs by sulforhodamine B assay; outline: as §1
ACHN = test: Growth inhibition of human ACHN cells at 10 uM after 48 hrs by sulforhodamine B assay; conditions: read-out: GI; outline: as §2
HT-29 = test: Growth inhibition of human HT-29 cells at 10 uM after 48 hrs by sulforhodamine B assay; conditions: HT-29, 48 h, read-out: GI; outline: as §2
SF-268 [3] = test: Growth inhibition of human SF268 cells at 10 uM after 48 hrs by sulforhodamine B assay; conditions: SF-268, 48 h, read-out: GI; outline: as §2
SNB-75 = test: Growth inhibition of human SNB75 cells at 10 uM after 48 hrs by sulforhodamine B assay; conditions: SNB-75, 48 h, read-out: GI; outline: as §3
MDA-MB-231 = test: Growth inhibition of human MDA-MB-231 cells at 10 uM after 48 hrs by sulforhodamine B assay; conditions: MDA-MB-231, 48 h, read-out: GI; outline: as §2
OVCAR-8 = test: Cytotoxicity against human OVCAR8 cells after 48 hrs by sulforhodamine B assay; conditions: OVCAR-8, 48 h; outline: as §1
NCI-H322M = test: Growth inhibition of human NCI-H322M cells at 10 uM after 48 hrs by sulforhodamine B assay; conditions: read-out: GI; outline: as §2
TK-10 [4] = test: Growth inhibition of human TK10 cells at 10 uM after 48 hrs by sulforhodamine B assay; conditions: TK-10, 48 h, read-out: GI; outline: as §3
HOP-92 = test: Growth inhibition of human HOP92 cells at 10 uM after 48 hrs by sulforhodamine B assay; conditions: HOP-92, 48 h, read-out: GI; outline: as §2
OVCAR-3 = test: Growth inhibition of human OVCAR3 cells at 10 uM after 48 hrs by sulforhodamine B assay; conditions: OVCAR-3, 48 h, read-out: GI; outline: as §2
SK-OV-3 = test: Growth inhibition of human SKOV3 cells at 10 uM after 48 hrs by sulforhodamine B assay; conditions: SK-OV-3, 48 h, read-out: GI; outline: as §3
NCI-H522 = test: Growth inhibition of human NCI-H522 cells at 10 uM after 48 hrs by sulforhodamine B assay; conditions: NCI-H522, 48 h, read-out: GI; outline: as §2
SF-295 = test: Cytotoxicity against human SF295 cells after 48 hrs by sulforhodamine B assay; conditions: SF-295, 48 h; outline: as §1
NCI-H226 = test: Growth inhibition of human NCI-H226 cells at 10 uM after 48 hrs by sulforhodamine B assay; conditions: NCI-H226, 48 h, read-out: GI; outline: as §2
SF-539 = test: Growth inhibition of human SF539 cells at 10 uM after 48 hrs by sulforhodamine B assay; conditions: SF-539, 48 h, read-out: GI; outline: as §2
EKVX = test: Cytotoxicity against human EKVX cells after 48 hrs by sulforhodamine B assay; outline: as §1
HL-60(TB) = test: Cytotoxicity against human HL-60(TB) cells after 48 hrs by sulforhodamine B assay; conditions: HL-60, 48 h
Outline: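 NCI 60-panel five-dose assay. Cells are grown in RPMI 1640 with 5% FBS and L-glutamine. They are plated at 5000–40,000 cells/well according to doubling time and pre-incubated 24 h at 37 °C, 5% CO2. DMSO-stock compound is added at five 10-fold or ½-log dilutions for 48 h. Settled suspension cells are fixed, then SRB-stained and read at 515 nm. Percent growth is computed from time-zero, control and treated absorbances, and LC50 is taken where protein falls 50% below the starting level.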

SK-MEL-28 = test: Growth inhibition of human SK-MEL-28 cells at 10 uM after 48 hrs by sulforhodamine B assay; conditions: SK-MEL-28, 48 h, read-out: GI; outline: as §3
[5] = read-out: LC50 (the source's name)

In the case of O=C(CCc1nnc(-c2ccc(Cl)cc2Cl)o1)c1nc2ccccc2[nH]1, the GI50 (LOX IMVI) is reported as 4.03 µM, the TGI (LOX IMVI) is reported as 39.8 µM and the CC50 (LOX IMVI; [5]) is reported as 100 µM. The GI50 (SF-268 [1]) was 7.3 µM, the TGI (SF-268 [1]) was 46.6 µM and the CC50 (SF-268 [1]; [5]) was 100 µM. The GI50 (TK-10 [2]) was 16.4 µM, the TGI (TK-10 [2]) was 100 µM and the CC50 (TK-10 [2]; [5]) was 100 µM. The inhibition of growth at 10 µM (OVCAR-4) was 41.2%, the inhibition of growth at 10 µM (SNB-19) was 24.9% and the GI50 (786-0) was 10.7 µM. It also gave a TGI (786-0) of 45.5 µM, a CC50 (786-0; [5]) of 100 µM and a GI50 (NCI-H23) of 3.23 µM. For the same compound, the TGI (NCI-H23) was 63.2 µM, the CC50 (NCI-H23; [5]) was 100 µM and the GI50 (SR) was 2.63 µM. The TGI (SR) was 15.2 µM, the CC50 (SR; [5]) was 100 µM and the inhibition of growth at 10 µM (ACHN) was 18.7%. It also gave an inhibition of growth at 10 µM (HT-29) of 90.6%, an inhibition of growth at 10 µM (SF-268 [3]) of 31.9% and an inhibition of growth at 10 µM (SNB-75) of 36.6%. It also gave an inhibition of growth at 10 µM (MDA-MB-231) of 61.7%, a GI50 (OVCAR-8) of 9.26 µM and a TGI (OVCAR-8) of 100 µM. For the same compound, the CC50 (OVCAR-8; [5]) was 100 µM, the inhibition of growth at 10 µM (NCI-H322M) was 24% and the inhibition of growth at 10 µM (TK-10 [4]) was 36%. It also gave an inhibition of growth at 10 µM (HOP-92) of 93.3%, an inhibition of growth at 10 µM (OVCAR-3) of 33.6% and an inhibition of growth at 10 µM (SK-OV-3) of 35.2%. It also gave an inhibition of growth at 10 µM (NCI-H522) of 50.2%, a GI50 (SF-295) of 5.98 µM and a TGI (SF-295) of 42.9 µM. For the same compound, the CC50 (SF-295; [5]) was 100 µM, the inhibition of growth at 10 µM (NCI-H226) was 16.3% and the inhibition of growth at 10 µM (SF-539) was 4.76%. It also gave a GI50 (EKVX) of 5.48 µM, a TGI (EKVX) of 100 µM and a CC50 (EKVX; [5]) of 100 µM. It also gave a GI50 (HL-60(TB)) of 2.23 µM, a TGI (HL-60(TB)) of 19.3 µM and a CC50 (HL-60(TB); [5]) of 100 µM. The inhibition of growth at 10 µM (SK-MEL-28) was 17.3%.
